Screens from PubChem BioAssay.
EBV gp42 block – Epstein-Barr virus gp42 inhibitors, primary screen, biochemical, uHTS, fluorescence polarization | Glycoprotein 42 (Epstein-Barr virus (strain AG876)), Q1HVG2 | Fluorescence polarization binding assay, mP read-out | inhibition, % (tested at 21.74 µM) | 220,000 compounds, 0.42% hits; in the data active = inhibition above about 50%
Target sequence (Q1HVG2 whole entry, looked up): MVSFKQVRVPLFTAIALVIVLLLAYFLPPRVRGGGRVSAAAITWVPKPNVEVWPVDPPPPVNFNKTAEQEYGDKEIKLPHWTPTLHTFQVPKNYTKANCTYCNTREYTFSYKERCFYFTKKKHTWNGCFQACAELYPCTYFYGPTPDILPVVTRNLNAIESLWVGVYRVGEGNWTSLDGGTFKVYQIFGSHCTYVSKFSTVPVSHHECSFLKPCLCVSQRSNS
Tb MetRS inh – T. brucei MetRS inhibitors, primary screen, biochemical, luminescence. methionyl-tRNA synthetase (Trypanosoma brucei brucei). purified T. brucei MetRS, ATP depletion, Kinase-Glo luminescence. inhibition, % at 11.9 µM. 360,000 compounds, 0.4% hits. AID 624268, 2012;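 active = inhibition above a per-plate cutoff of the control wells' mean inhibition plus 3 SD, cut at about 5.5% in these data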
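Dosing: 11.9 µM compound single dose, 0.9% DMSO; Assay system: purified T. brucei MetRS enzyme; Measured by: Kinase-Glo luciferase luminescence reporting remaining unconsumed ATP; Schedule: 15 min plus 2 h at 25 °C.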
WT yeast gro inh – growth inhibition of WT strain, primary screen, mitochondrial fusion inhibitor project, WT and mutant strains, chemical genetic; AID 1362, 2008; inhibition, % at 10 µM; mitochondrial fusion phenotypic screen; 190,000 compounds, 2.1% hits; in the data active = inhibition above about 58%; tested in S. cerevisiae
MPTP inh – mitochondrial permeability transition pore inhibitors, primary screen, biochemical, isolated mouse mitochondria, absorbance | Ca2+ swelling absorbance, 30 min | inhibition, % at 10 µM | 360,000 compounds, 1.4% hits | AID 602449, 2012;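 active = inhibition of 50% or more, scaled per plate between neutral and stimulator controls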
CHOP inhibitor – inhibitors of CHOP promoter induction, primary screen, cell-based, unfolded protein response, luciferase reporter | inhibition, % at 10 µM | CHO-K1 CHOP-promoter luciferase, tunicamycin-induced, 15-18 h | 220,000 compounds, 3.8% hits | AID 2732, 2010;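 active = compounds that reduced the stress-induced luciferase reporter signal by more than about 70% of percent inhibition, limit read from the data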
NR3A LBD binder – binders of NR3A ligand-binding domain, primary screen, biophysical, differential scanning fluorimetry, uHTS; NR3A LBD differential scanning fluorimetry, Tm shift; 0% = protein alone, 100% = glycine-bound protein; 340,000 compounds, 2.5% hits; Glutamate receptor ionotropic, NMDA 3A (GRIN3A) ligand-binding domain; Tm shift relative to glycine control, % at 25 µM;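 active = melting temperature shift of at least 10% of the positive control shift, at one fixed dose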
Of the large screens only hits and unclear results are named; the others gave an inactive call; ! = not active in a repeat. In the library only some 6.4% were active in any assay of this set; here they are far more common.

O=C(CSc1nnc(Cc2cccs2)n1Cc1ccco1)Nc1cc(Cl)cc(Cl)c1	CHOP inhibitor 82
CCc1cc(=O)oc2cc(OS(C)(=O)=O)ccc12	none (no result: EBV gp42 block, WT yeast gro inh, CHOP inhibitor)
CNc1cc(C)nc(-n2nc(C)cc2C)n1	NR3A LBD binder 11
Cc1cc(C)nc(NC(=NCCc2c[nH]c3ccccc23)NC(=O)Nc2ccccc2)n1	NR3A LBD binder 10.2
N#CC1(C#N)C(C(N)=O)C1c1ccccc1 (stereo not given)	none
Cc1c(Cc2ccccc2)c(=O)oc2cc(OCC(=O)NC(Cc3ccc(Cl)cc3)C(=O)O)ccc12 (stereo not given)	none (no result: EBV gp42 block, WT yeast gro inh, CHOP inhibitor)
NC(=O)C1CCN(C(=O)CC2(CC(=O)O)CCCCC2)CC1	none
COc1ccc(C)cc1NC(=S)NN1CCN(C)CC1	none
CCOC(=O)c1ccc(Nc2cc(C)nc(-c3ccccc3O)n2)cc1	NR3A LBD binder 35
CCn1c(=S)sc2c(=O)n(CC(=O)Nc3ccccc3)c(C)nc21	none (no result: EBV gp42 block, WT yeast gro inh, CHOP inhibitor)
O=C(Nc1ccc(Cl)cc1)c1csc(Cc2ccccc2)n1	WT yeast gro inh 74
Cc1ccc(Nc2ccc(C(N)=O)cc2[N+](=O)[O-])cc1C	none
O=C(N/N=C/c1ccc(O)cc1)c1cc(-c2ccc3c(c2)OCO3)n[nH]1	NR3A LBD binder 27.7
COc1ccc(C(=O)N2CCN(c3ccc(NC(=O)Cc4ccccc4)cc3)CC2)cc1	none (no result: EBV gp42 block, WT yeast gro inh, CHOP inhibitor)
CCc1cc2ccc(OC)cc2nc1SCC(=O)Nc1cc(C)on1	CHOP inhibitor 82
Nc1ccc(NC(=S)Nc2ccccc2)cc1	NR3A LBD binder 25 (no result: WT yeast gro inh)
O=C(Nc1ccc([N+](=O)[O-])cc1Cl)c1cccc([N+](=O)[O-])c1	none (no result: EBV gp42 block, WT yeast gro inh, CHOP inhibitor, NR3A LBD binder)
O=C(N/N=C/c1ccccc1)C(=O)N/N=C/c1ccccc1	none (no result: EBV gp42 block, WT yeast gro inh, CHOP inhibitor)
Cc1ccc(F)cc1NCC(=O)Nc1ccc(Cl)cc1F	none
CCN1CCN(CCCNC(=O)c2ccc3c(=O)n(CCc4ccccc4)c(=O)[nH]c3c2)CC1	none (no result: EBV gp42 block, WT yeast gro inh, CHOP inhibitor)
Clc1cccc(CSc2nnc(-c3c[nH]c4ccccc34)o2)c1	NR3A LBD binder 15.7
CCCC(=O)c1ccc(N2CCN(C(=O)c3ccc(Br)cc3)CC2)c(F)c1	CHOP inhibitor 73
COC(=O)C(CC(=O)c1ccc(Cl)cc1)c1ccc(C(C)C)cc1 (stereo not given)	WT yeast gro inh 70
CCSS(=O)(=O)c1cccc2cccnc12	none (no result: WT yeast gro inh)
Cc1cccc(CC2CC(=O)N(CCc3ccc4c(c3)OCO4)C2=O)c1 (stereo not given)	none
Cn1c(=O)[nH]c(=O)c2c1nc(N1CCC(Cc3ccccc3)CC1)n2Cc1ccccc1	CHOP inhibitor 88
CC(=C/c1ccco1)/C=N/NC(=O)CSc1nnc(SCc2ccc(C)cc2)s1	CHOP inhibitor 80
CC(=O)Nc1nc(N)n(-c2ccccc2)n1	none
CC(NCc1ccc([N+](=O)[O-])cc1)C1COc2ccccc2O1 (stereo not given)	none (no result: EBV gp42 block, WT yeast gro inh, CHOP inhibitor)
Cc1ccccc1OCc1n[nH]c(=S)n1Cc1ccccc1	WT yeast gro inh 73.0
CCN(CC)S(=O)(=O)c1ccc(NC(=O)CSc2nnc(-c3ccc(F)cc3)o2)cc1	CHOP inhibitor 94
COc1ccc(C(=O)Nc2ccc3[nH]ncc3c2)cc1	NR3A LBD binder 11.7 (no result: EBV gp42 block, WT yeast gro inh, CHOP inhibitor)
COCCN(Cc1cc2cc(C)c(C)cc2nc1Cl)C(=O)Nc1ccccc1	none
NC(=O)CC1(CC(=O)O)CCCCC1	NR3A LBD binder 12.7
Cc1ccc(/C=C2\SC(=S)N(CCC(=O)NNC(=O)c3cccc(O)c3)C2=O)cc1	NR3A LBD binder 23.7 (no result: EBV gp42 block, WT yeast gro inh, CHOP inhibitor)
Cc1ccc(-c2cc(N)n3nc(-c4ccc(C)cc4)cc3n2)cc1	CHOP inhibitor 74.3, NR3A LBD binder 26.9
COc1ccc2[nH]c(C)c(C(=O)CN3CCN(C/C=C/c4ccccc4)CC3)c2c1	none
CCc1cc(C(=O)N2CCN(c3ncc(C(F)(F)F)cc3Cl)CC2)sc1C	none (no result: EBV gp42 block, WT yeast gro inh, CHOP inhibitor)
O=C(O)COc1ccc(/C=N/NC(=O)c2cn(-c3ccccc3)nc2-c2ccccc2)cc1	none (no result: EBV gp42 block, WT yeast gro inh, CHOP inhibitor)
Cc1ccc(-c2cc(C(F)F)n3ncc(C(=O)N4CCc5ccccc5C4)c3n2)cc1	WT yeast gro inh 76.9
CCc1nc2ccc(C(=O)Nc3cc(-c4ccccc4)ccc3OC)cn2c1N(C)CCCc1ccccc1	none (no result: EBV gp42 block, WT yeast gro inh, CHOP inhibitor, NR3A LBD binder)
Nn1c(SCC(=O)Nc2ccc3c(c2)OCCO3)nnc1-c1ccncc1	NR3A LBD binder 17 (no result: EBV gp42 block, WT yeast gro inh, CHOP inhibitor)
CCCCNC(=O)CSc1nc2ccccc2c(=O)n1C1CCCC1	none
CC(=O)N1CCCN(Cc2cn(-c3ccc(C)cc3)nc2-c2cccc(C)c2)CC1	none
Cc1[nH]c2ccc(C(=O)Nc3ccncc3)cc2c1C	none (no result: EBV gp42 block, WT yeast gro inh, CHOP inhibitor)
O=C(CN1CCN(c2ncc(C(F)(F)F)cc2Cl)CC1)N1CCN(c2ncc(C(F)(F)F)cc2Cl)CC1	WT yeast gro inh 73.1
O=C(c1ccc2c(=O)n(Cc3ccc(Cl)cc3)c(=S)[nH]c2c1)N1CCOCC1	none (no result: EBV gp42 block, WT yeast gro inh, CHOP inhibitor)
COc1ccc(-c2csc(C(O)c3ccc(F)c(F)c3)n2)cn1 (stereo not given)	none (no result: EBV gp42 block, WT yeast gro inh, CHOP inhibitor, NR3A LBD binder)
CCOC(=O)N/N=C/c1cc(OC)c(O)c(OC)c1	none
CCN(CC)C(=N)/C(C#N)=N/Nc1ccc(C)cc1	none (no result: WT yeast gro inh)
CC(=O)c1ccc(OCc2cc(C(=O)N(C)Cc3cc(C)no3)no2)cc1	none (no result: EBV gp42 block, WT yeast gro inh, CHOP inhibitor)
COc1cccc(N(C(=O)Cn2nnc(-c3cccs3)n2)C(C(=O)NC(C)C)c2ccc(C)o2)c1 (stereo not given)	CHOP inhibitor 93
CCCCC1=CC2=CC(=O)C(C)(OC(=O)CC)C(=O)C2=CN1CCOC (stereo not given)	NR3A LBD binder 61 (no result: WT yeast gro inh)
COc1ccc(CS(=O)(=O)CC(C)(O)c2ccccc2Cl)cc1 (stereo not given)	NR3A LBD binder 16 (no result: EBV gp42 block, WT yeast gro inh, CHOP inhibitor)
COc1ccc(N/C(N)=N/c2nc(CSc3ccc(C)cc3)cc(=O)[nH]2)cc1	WT yeast gro inh 80
Cc1cccc(Nc2nnc(SC/C(O)=C(\C#N)c3nc4ccccc4[nH]3)s2)c1	NR3A LBD binder 10.4
Cc1ccc(C)c(Nc2cc(C)nc(-c3ccccc3O)n2)c1	none (no result: EBV gp42 block, WT yeast gro inh, CHOP inhibitor)
